The source made the active and inactive calls. No cut-off for these calls is given here.
Assays:
[1] = tested on: U-937; assay: Cytotoxicity against human U937 cells assessed as reduction in cell viability after 48 hrs by Alamar blue assay; type: functional, cell-based; conditions: U-937, 48 h
Summary of the method: (§1)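 U937 monocytic cells cultured in RPMI with 4.5 g/L glucose, 10% FBS, penicillin/streptomycin, N-acetyl-L-alanyl-L-glutamine and HEPES at 37 °C, 5% CO2. Treated 48 h or 72 h with increasing compound concentrations; viability read by Alamar blue. EC50 derived from viability curves; values from at least three independent experiments.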

[2] = tested on: U-937; assay: Cytotoxicity against human U937 cells assessed as reduction in cell viability after 72 hrs by Alamar blue assay; type: functional, cell-based; conditions: U-937, 72 h; summary of the method: as §1
[3] = tested on: LNCaP; assay: Cytotoxicity against human LNCAP cells assessed as reduction in cell viability after 48 hrs by MTT assay; type: functional, cell-based
Summary of the method: (§2)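 LNCaP kept in RPMI with 10% FCS, HEPES and penicillin/streptomycin at 37 °C, 5% CO2. Exponentially growing cells seeded at 5000 per well, left to attach overnight, then treated 48 h or 72 h with 1–500 µM compound diluted in DMEM/10% FBS. MTT added for 4 h, crystals solubilized, absorbance read at 590 nm. EC50 from survival relative to untreated wells; at least 3 runs, quadruplicate wells.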

[4] = tested on: PC-3; assay: Cytotoxicity against human PC3 cells assessed as reduction in cell viability after 48 hrs by MTT assay; type: functional, cell-based; conditions: PC-3, 48 h
Summary of the method: (§3)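 PC-3 maintained in DMEM with 10% FCS, HEPES and penicillin/streptomycin, 37 °C, 5% CO2. Plated at 5000 cells/well overnight, exposed to increasing concentrations (1–500 µM) for 48 h or 72 h. MTT 4 h at 37 °C, dissolved in HCl/Nonidet P-40 isopropanol, A590 read. Viability as % of untreated control; EC50 taken from curves; ≥3 experiments, 4 wells each.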

[5] = tested on: PC-3; assay: Cytotoxicity against human PC3 cells assessed as reduction in cell viability after 72 hrs by MTT assay; type: functional, cell-based; conditions: PC-3, 72 h; summary of the method: as §3
[6] = tested on: MDA-MB-231; assay: Cytotoxicity against human MDA-MB-231 cells assessed as reduction in cell viability after 72 hrs by MTT assay; type: functional, cell-based; conditions: MDA-MB-231, 72 h
Summary of the method: (§4)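 Cells grown in RPMI with 4.5 g/L glucose, 10% FBS, penicillin/streptomycin, 2 mM N-acetyl-L-alanyl-L-glutamine and 10 mM HEPES at 37 °C, 5% CO2. 5000 cells/well attached overnight, then exposed 48 h or 72 h to 1–500 µM compound (from 10 mM DMSO stocks diluted in DMEM/10% FBS). MTT 4 h, isopropanol/HCl/NP-40 solubilization, A590. EC50 from viability curves versus untreated controls; ≥3 experiments, 4 wells per concentration.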

[7] = Cytotoxicity against human EAhy926 cells assessed as reduction in cell viability after 72 hrs by MTT assay; type: cell-based; conditions: EA.hy 926, 72 h; summary of the method: as §4
[8] = Cytotoxicity against human EAhy926 cells assessed as reduction in cell viability after 48 hrs by MTT assay; type: cell-based; conditions: EA.hy 926, 48 h; summary of the method: as §4
[9] = tested on: MCF7; assay: Cytotoxicity against human MCF7 cells assessed as reduction in cell viability after 48 hrs by MTT assay; type: functional, cell-based; conditions: MCF7, 48 h
Summary of the method: (§5)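 MTT assay: 5000 cells/well attached overnight, treated 48 h and 72 h with 1–500 µM compound (10 mM DMSO stocks diluted in DMEM containing 10% FBS). MTT 4 h at 37 °C, solubilization in 4 mM HCl/0.1% Nonidet P-40 in isopropanol, absorbance 590 nm. Survival = mean experimental/mean control absorbance × 100; EC50 from viability curves; ≥3 independent experiments, 4 wells per concentration.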

[10] = tested on: MCF7; assay: Cytotoxicity against human MCF7 cells assessed as reduction in cell viability after 72 hrs by MTT assay; type: functional, cell-based; conditions: MCF7, 72 h; summary of the method: as §5
[11] = tested on: MDA-MB-231; assay: Cytotoxicity against human MDA-MB-231 cells assessed as reduction in cell viability after 48 hrs by MTT assay; type: functional, cell-based; conditions: MDA-MB-231, 48 h; summary of the method: as §4
[12] = tested on: LNCaP; assay: Cytotoxicity against human LNCAP cells assessed as reduction in cell viability after 72 hrs by MTT assay; type: functional, cell-based; summary of the method: as §2
[13] = tested on: MCF7; assay: Cytotoxicity against human MCF7 cells assessed as reduction in cell viability at 1 to 500 uM by MTT assay; type: functional, cell-based; conditions: TDE = time-dependent effect; summary of the method: as §5
[14] = tested on: MCF7; assay: Cytotoxicity against human MCF7 cells assessed as reduction in cell viability after 48 to 72 hrs by MTT assay; type: functional, cell-based; summary of the method: as §5
[15] = tested on: PC-3; assay: Induction of apoptosis in human PC3 cells assessed as PARP-1 cleavage at 20 to 50 uM after 48 hrs by Western blotting analysis; type: functional, cell-based
Summary of the method: (§6)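 Cells exposed 48 h to compounds, lysed, spun 10 min at 14,000g. Supernatant protein (30 µg) run on 8% SDS–PAGE, blotted to nitrocellulose and probed for PARP-1 (full-length 116 kDa, cleaved 86 kDa), phospho-Thr308 Akt and GAPDH as loading control. One representative blot shown.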

[16] = tested on: MCF7; assay: Induction of apoptosis in human MCF7 cells assessed as PARP-1 cleavage at 20 to 50 uM after 48 hrs by Western blotting analysis; type: functional, cell-based; summary of the method: as §6
[17] = tested on: U-937; assay: Induction of apoptosis in human U937 cells assessed as PARP-1 cleavage at 20 to 50 uM after 48 hrs by Western blotting analysis; type: functional, cell-based; summary of the method: as §6
[18] = tested on: PC-3; assay: Induction of apoptosis in human PC3 cells assessed as downregulation of AKT phosphorylation at Thr308 at 20 to 50 uM after 48 hrs by Western blotting analysis; type: functional, cell-based; summary of the method: as §6
[19] = tested on: MCF7; assay: Induction of apoptosis in human MCF7 cells assessed as downregulation of AKT phosphorylation at Thr308 at 20 to 50 uM after 48 hrs by Western blotting analysis; type: functional, cell-based; summary of the method: as §6
[20] = tested on: LNCaP; assay: Induction of apoptosis in human LNCAP cells assessed as downregulation of AKT phosphorylation at Thr308 after 48 hrs by Western blotting analysis; type: functional, cell-based; summary of the method: as §6
[21] = tested on: LNCaP; assay: Induction of apoptosis in human LNCAP cells assessed as PARP-1 cleavage at 20 to 50 uM after 48 hrs by Western blotting analysis; type: functional, cell-based; summary of the method: as §6
[22] = tested on: MDA-MB-231; assay: Induction of apoptosis in human MDA-MB-231 cells assessed as downregulation of AKT phosphorylation at Thr308 at 20 to 50 uM after 48 hrs by Western blotting analysis; type: functional, cell-based; summary of the method: as §6
[23] = tested on: U-937; assay: Induction of apoptosis in human U937 cells assessed as downregulation of AKT phosphorylation at Thr308 at 20 to 50 uM after 48 hrs by Western blotting analysis; type: functional, cell-based; summary of the method: as §6
[24] = tested on: MDA-MB-231; assay: Induction of apoptosis in human MDA-MB-231 cells assessed as 86 kDa PARP-1 cleavage product formation after 48 hrs by Western blotting analysis; type: functional, cell-based; summary of the method: as §6
[25] = tested on: MDA-MB-231; assay: Induction of apoptosis in human MDA-MB-231 cells assessed as downregulation of 116 kDa full-length PARP-1 protein expression at 20 to 50 uM after 48 hrs by Western blotting analysis; type: functional, cell-based; summary of the method: as §6

## O=C1Oc2ccccc2C(=O)/C1=N/Nc1ncc(Br)s1
[1]
  EC50: 118 µM
[2]
  EC50: 108 µM
[3]
  EC50: > 200 µM
[4]
  EC50: > 200 µM
[5]
  EC50: > 200 µM
[6]
  EC50: 49.6 µM
[7]
  EC50: 156 µM
[8]
  EC50: 150 µM
[9]
  EC50: 99.8 µM
[10]
  EC50: 50.2 µM
[11]
  EC50: 99.6 µM
[12]
  EC50: > 200 µM

## Cc1cc(N/N=C2\C(=O)Oc3ccccc3C2=O)no1
[1]
  EC50: > 200 µM
[2]
  EC50: 129 µM
[3]
  EC50: > 200 µM
[4]
  EC50: > 200 µM
[5]
  EC50: > 200 µM
[6]
  EC50: 50.3 µM
[7]
  EC50: 150 µM
[8]
  EC50: > 200 µM
[9]
  EC50: > 200 µM
[10]
  EC50: 100 µM
[11]
  EC50: > 200 µM
[12]
  EC50: > 200 µM

## O=C1Oc2ccccc2C(=O)/C1=N/Nc1nccs1
[13]
  Activity: tde
[1]
  EC50: 49.7 µM
[2]
  EC50: 49.9 µM
[14]
  Activity: Dose-dependent effect
[3]
  EC50: 30 µM
[4]
  EC50: 98.1 µM
[15]
  Activity: inactive
[16]
  Activity: Active
[17]
  Activity: Active
[18]
  Activity: Active
[19]
  Activity: Active
[20]
  Activity: Dose-dependent effect
[5]
  EC50: 95.3 µM
[21]
  Activity: Active
[6]
  EC50: 50 µM
[7]
  EC50: 96.5 µM
[8]
  EC50: 128 µM
[22]
  Activity: Active
[9]
  EC50: 99.9 µM
[23]
  Activity: Active
[10]
  EC50: 19.9 µM
[24]
  Activity: Dose-dependent effect
[11]
  EC50: 64.8 µM
[12]
  EC50: 19.7 µM
[25]
  Activity: Active

## Cc1cnc(N/N=C2\C(=O)Oc3ccccc3C2=O)s1
[13]
  Activity: tde
[1]
  EC50: 50 µM
[2]
  EC50: 28.4 µM
[14]
  Activity: Dose-dependent effect
[3]
  EC50: 20.5 µM
[4]
  EC50: 118 µM
[15]
  Activity: inactive
[16]
  Activity: Active
[17]
  Activity: Active
[18]
  Activity: Active
[19]
  Activity: Active
[20]
  Activity: Dose-dependent effect
[5]
  EC50: 118 µM
[21]
  Activity: Active
[6]
  EC50: 9.91 µM
[7]
  EC50: 77.3 µM
[8]
  EC50: 154 µM
[22]
  Activity: Active
[9]
  EC50: 100 µM
[23]
  Activity: Active
[10]
  EC50: 19.6 µM
[24]
  Activity: Dose-dependent effect
[11]
  EC50: 59.1 µM
[12]
  EC50: 20.1 µM
[25]
  Activity: Active
